# Experimental data: paper PMC7239729 (Pharmacology, biochemistry, and behavior, 2020)
# Where “and” joins values, the source holds several entries; their conditions need not be identical. Identical values can stand only once. Like-named read-outs stand apart in the source and are kept apart here.
# Key:
# [1] = same dosing procedure; ref Kevin et al., 2017b; cited from earlier work
# hCB1 receptors = details: ref Wouters et al., 2019; cited from earlier work
# hCB2 receptor [2] = biological target: T1, hCB2 receptor (Homo sapiens, UniProt P34972); experiment: agonist-stimulated [35S]GTPγS binding, hCB2 HEK293 membranes; assay type: biochemical; details: for CP55,940 more potent than the compound: hCB2, [35S]GTPγS; for CP55,940 greater efficacy than the compound: hCB2, [35S]GTPγS Emax
# male ICR mice = experiment: cannabinoid tetrad in mice; assay type: in vivo, mouse
# mice = details: ref Wiley et al., 2015, cited from earlier work
# CB1 = details: read-out: affinity; ref Wiley et al., 2015; cited from earlier work
# [3] = biological target: human CB1 (hCB1) receptor (Homo sapiens, UniProt P21554); assay type: binding; details: at both receptors (hCB1 and hCB2)
# [4] = biological target: human CB2 (hCB2) receptor (Homo sapiens, UniProt P34972); experiment: [3H]CP55,940 competition binding, hCB2 HEK293 membranes
# hCB1 receptor [5] = biological target: T2, hCB1 receptor (Homo sapiens, UniProt P21554); experiment: biochemical; assay type: biochemical
# hCB1 receptor [6] = biological target: T2, hCB1 receptor; experiment: cell-based; assay type: cell-based
# hCB2 receptor [7] = biological target: T1, hCB2 receptor; experiment: inhibition of forskolin-stimulated cAMP production; assay type: cell-based; details: for CP55,940 more potent than the compound: hCB2, cAMP
# [8] = tested on: mice trained to discriminate THC (5.6 mg/kg, i.p.) from vehicle; experiment: THC drug discrimination in mice; assay type: in vivo, mouse; details: for substitution for THC / effect on response rates compared to vehicle: i.p.; for substitution for THC: EG-018 10 – 100 mg/kg, full substitution ≥ 80% drug-aperture responding; for effect on response rates compared to vehicle: substitution tests; for ED50: Mus musculus
# [9] = rat liver microsome incubation; assay type: in vitro ADME
# Method in brief: (§1)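 Pooled liver microsomes (rat: IGS Sprague-Dawley; human: pooled) at 1 mg protein/mL final with 1 mM NADPH in 50 mM potassium phosphate, pH 7.4, 3 mM MgCl2. Mix preincubated 5 min at 37 °C, then test compound added to 1 μM. Triplicate incubations at 37 °C. Samples at 0, 5, 10, 30 and 60 min quenched in acetonitrile, then extracted with acetonitrile (3:1) and analysed by LC-MS/MS.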
# [10] = human liver microsome incubation; assay type: in vitro ADME
# Method in brief: as §1
# [11] = rat plasma pharmacokinetics; assay type: in vivo
# Method in brief: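 Four 49-day-old male Long-Evans rats with jugular vein catheters, housed singly in metabolite cages. Test compound given i.p. at 3 mg/kg (3 mg/mL in 7.8% polysorbate 80/92.2% saline). Blood drawn 0.25 h before dosing and 0.25, 0.5, 1, 2, 4, 8 and 24 h after, into chilled K3EDTA. Plasma separated at 4 °C, extracted with acetonitrile (3:1) and analysed by LC-MS/MS.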
# [12] = metabolite analysis in mouse urine; assay type: in vivo; details: mice, 30 mg/kg i.p., pooled 24 h urine, LC-MS
# [13] = rimonabant 3 mg/kg i.v. 10 min before EG-018 56 mg/kg i.v.
# [14] = HEK293, read-out: % of CP55,940 Emax
# [15] = i.p., 30 min, THC 3, 10 or 56 mg/kg, EG-018 1-100 mg/kg
# [16] = i.p., THC 3, 10 or 56 mg/kg, EG-018 1-100 mg/kg
# [17] = Sprague-Dawley, rat, pooled rat liver microsomes, pH 7.4
# [18] = human, pooled human liver microsomes, pH 7.4
# [19] = male, Long-Evans, rat, plasma, ip, 3 mg/kg
# Chain of human CB2 (hCB2) receptor (P34972 whole entry): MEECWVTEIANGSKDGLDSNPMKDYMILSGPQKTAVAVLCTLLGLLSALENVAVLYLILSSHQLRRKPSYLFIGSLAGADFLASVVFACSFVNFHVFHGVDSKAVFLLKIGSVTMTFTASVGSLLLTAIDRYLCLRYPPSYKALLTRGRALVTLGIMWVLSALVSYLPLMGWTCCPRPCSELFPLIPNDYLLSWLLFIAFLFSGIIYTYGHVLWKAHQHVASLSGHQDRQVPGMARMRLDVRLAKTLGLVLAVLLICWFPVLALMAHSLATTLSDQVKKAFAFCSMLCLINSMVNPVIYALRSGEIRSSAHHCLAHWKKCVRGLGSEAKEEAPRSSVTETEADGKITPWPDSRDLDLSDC
# T1 sequence (P34972 whole entry): as above
# T2 sequence (P21554 whole entry): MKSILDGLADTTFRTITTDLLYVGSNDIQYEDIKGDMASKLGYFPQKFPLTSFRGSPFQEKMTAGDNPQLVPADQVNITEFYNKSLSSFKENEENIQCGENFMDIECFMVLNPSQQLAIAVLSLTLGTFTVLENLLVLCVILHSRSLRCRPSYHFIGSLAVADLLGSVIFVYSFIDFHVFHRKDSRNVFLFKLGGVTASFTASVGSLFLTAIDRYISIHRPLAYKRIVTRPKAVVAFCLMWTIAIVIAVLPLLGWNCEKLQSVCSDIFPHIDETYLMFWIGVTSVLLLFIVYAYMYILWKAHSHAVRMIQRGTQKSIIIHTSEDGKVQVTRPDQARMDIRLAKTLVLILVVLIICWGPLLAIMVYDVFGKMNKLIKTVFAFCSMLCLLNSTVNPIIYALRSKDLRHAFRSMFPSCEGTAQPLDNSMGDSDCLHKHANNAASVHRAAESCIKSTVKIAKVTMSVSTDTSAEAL
# Chain of human CB1 (hCB1) receptor (P21554 whole entry): as above
smiles,measurement,setting,value
CCCCCn1cc(C(=O)Nc2cccc3ccccc23)c2ccccc21 [NNEI],Tmax,[1],approximately 0.5 hours
"CCCCCCC(C)(C)c1ccc([C@@H]2C[C@H](O)CC[C@H]2CCCO)c(O)c1 [CP55,940, reference compound]",greater potency for mini-Gαi over beta arrestin-2,hCB1 receptors,four-fold shift in potency
CCCCC/C=C\C/C=C\C/C=C\C/C=C\CCCC(=O)NCCO [anandamide],"CP55,940 more potent than the compound",hCB2 receptor [2],200 fold
same,"CP55,940 greater efficacy than the compound",hCB2 receptor [2],2.5 fold
same,Emax,hCB2 receptor [2]; read-out: Emax±SEM,49.2 ± 2.25%
"Cc1c(C(=O)NN2CCCCC2)nn(-c2ccc(Cl)cc2Cl)c1-c1ccc(Cl)cc1 [rimonabant, reference compound]",antagonism of EG-018-induced catalepsy,male ICR mice; [13],attenuated catalepsy
same,antagonism of EG-018-induced hypomotility,male ICR mice; [13],did not significantly reduce
same,antagonism of EG-018-induced hypothermia,male ICR mice; [13],did not significantly reduce hypothermia
same,antagonism of FUBIMINA tetrad effects,mice; rimonabant 3 mg/kg i.v. before FUBIMINA 56 mg/kg i.v.,reversed
O=C(c1cccc2ccccc12)c1nc2ccccc2n1CCCCCF [FUBIMINA],Ki,CB1,296 nM
same,tetrad effects,mice; 56 mg/kg i.v.,produced marked tetrad effects in all four measures
same,tetrad effects,mice; doses up to 100 mg/kg i.p.,largely without effect
CCCCCn1nc(C(=O)Nc2cccc3ccccc23)c2ccccc21 [MN-18],Tmax,[1],~2.5 h
"CCCCCn1c2ccccc2c2cc(C(=O)c3cccc4ccccc34)ccc21 [EG-018, Naphthalen-1-yl(9-pentyl-9H-carbazol-3-yl)methanone]","lower affinity than CP55,940",[3],10- to 40 fold
same,Ki,"[4]; Ki (nM), hCB2, HEK293 membranes, [3H]CP55,940",8 nM and 7.76 nM
same,greater affinity for hCB2 over hCB1,[4]; Ki ratio hCB1/hCB2,approximately 3 fold
same,"less potent than CP55,940","hCB1 receptor [5]; hCB1, [35S]GTPγS",approximately 90 fold
same,"CP55,940 greater efficacy than the compound","hCB1 receptor [5]; hCB1, [35S]GTPγS Emax",3.5 fold
same,less efficacy than THC,"hCB1 receptor [5]; hCB1, [35S]GTPγS Emax",approximately 2 fold
same,activity in [35S]GTPγS binding,"hCB1 receptor [5]; initial studies, ligands not pre-equilibrated prior to addition of [35S]GTPγS (data not shown)",appeared to be inactive
same,Emax,"hCB1 receptor [5]; read-out: % of CP55,940 Emax",28%
same,Emax,hCB1 receptor [5]; read-out: Emax±SEM,73.9 ± 9.12%
same,EC50,hCB2 receptor [2],11.3 nM
same,"CP55,940 more potent than the compound",hCB2 receptor [2],12 fold
same,"CP55,940 greater efficacy than the compound",hCB2 receptor [2],2.5 fold
same,Emax,"hCB2 receptor [2]; read-out: % of CP55,940 Emax",40%
same,Emax,hCB2 receptor [2]; read-out: Emax±SEM,46.2 ± 2.72%
same,Emax,hCB1 receptor [6]; [14],73%
same,Emax,"hCB1 receptor [6]; HEK293, read-out: Emax±SEM",32.9 ± 2.27%
same,"CP55,940 more potent than the compound","hCB1 receptor [6]; hCB1, cAMP",53 fold
same,EC50,hCB2 receptor [7],182 nM
same,Emax,hCB2 receptor [7]; [14],48%
same,Emax,"hCB2 receptor [7]; HEK293, read-out: Emax±SEM",28.1 ± 6.14%
same,"CP55,940 more potent than the compound",hCB2 receptor [7],114 fold
same,substitution for THC,[8],did not substitute for THC at any dose
same,effect on response rates compared to vehicle,[8],Neither THC nor EG-018 significantly affected response rates
same,antinociception (tail-flick),male ICR mice; 56 mg/kg i.v.,did not significantly elicit antinociceptive behavior
same,catalepsy (ring immobility),male ICR mice; 56 mg/kg i.v.,catalepsy
same,rectal temperature,male ICR mice; 56 mg/kg i.v.,hypothermia
same,locomotor activity,"male ICR mice; 56 mg/kg i.v., 5 min",hypomotility
same,locomotor activity,male ICR mice; [15],did not produce significant effects in any of the four assays
same,antinociception (tail-flick),male ICR mice; [16],did not produce significant effects in any of the four assays
same,catalepsy (ring immobility),male ICR mice; [16],did not produce significant effects in any of the four assays
same,rectal temperature,male ICR mice; [16],did not produce significant effects in any of the four assays
same,half-life at 1 μM,[9]; [17],4.29 min
same,microsomal CLint at 1 μM,[9]; [17],160 µL/min/mg
same,CLH (mL/min/kg body wt.),"[9]; rat liver microsomes, estimated hepatic clearance",46.39 mL/min/kg body wt.
same,CLint (mL/min/kg body wt.),"[9]; rat liver microsomes, estimated intrinsic clearance",290.77 mL/min/kg body wt.
same,ER,"[9]; rat liver microsomes, extraction ratio",0.84
same,CLH (mL/min/kg body wt.),"[10]; human liver microsomes, estimated hepatic clearance",19.03 mL/min/kg body wt.
same,CLint (mL/min/kg body wt.),"[10]; human liver microsomes, estimated intrinsic clearance",393.09 mL/min/kg body wt.
same,ER,"[10]; human liver microsomes, extraction ratio",0.95
same,half-life at 1 μM,[10]; [18],2.04 min
same,microsomal CLint at 1 μM,[10]; [18],340 µL/min/mg
same,AUC(0-inf),[11]; [19],168 ng·h/mL
same,AUC(0-t),[11]; [19],154 ng·h/mL
same,Cmax,[11]; [19],26 ng/mL
same,Tmax,[11]; [19],2 h
same,half-life,"[11]; male, Long-Evans, rat, plasma, ip, 3 mg/kg, Half life (h), rat plasma, 3 mg/kg i.p.",2.5 h
same,CL/F (mL/min/kg body wt.),"[11]; rat plasma, 3 mg/kg i.p., observed apparent clearance",520.93 mL/min/kg body wt.
same,Half life,"[11]; rat plasma, 3 mg/kg i.p., 3 mg/kg",2.53 h
same,parent compound or metabolites in urine,[12],No intact parent compound or metabolites were identified
same,greater potency for mini-Gαi over beta arrestin-2,hCB1 receptors,26 fold
"CCCCCc1cc(O)c2c(c1)OC(C)(C)[C@@H]1CCC(C)=C[C@@H]21 [THC, delta-9-tetrahydrocannabinol]",Emax,hCB2 receptor [7]; [14],45%
same,Emax,"hCB2 receptor [7]; HEK293, read-out: Emax±SEM",27.3 ± 3.68%
same,"CP55,940 more potent than the compound",hCB2 receptor [7],26 fold
same,ED50,"[8]; ip, read-out: ED50, substitution for THC",2.2 mg/kg
same,ED50,"[8]; ip, read-out: ED50 of THC after EG-018 pretreatment",1.2 mg/kg
same,ED50,[8]; read-out: ED50 of THC after vehicle pretreatment,1.5 mg/kg
same,substitution for THC,[8],fully substituted for itself
same,effect on response rates compared to vehicle,[8],Neither THC nor EG-018 significantly affected response rates
same,locomotor activity,male ICR mice; [15],hypomotility
same,antinociception (tail-flick),male ICR mice; [16],anti-nociception
same,catalepsy (ring immobility),male ICR mice; [16],catalepsy
same,rectal temperature,male ICR mice; [16],hypothermia
